This is an account of results in ChEMBL document CHEMBL1134798, “Pharmacological evaluation of a diarylmethylene-piperidine derivative: a new potent atypical antipsychotic?” (Bioorg Med Chem Lett, 2001).

The subject of assay [1] is Mus musculus. As to the kind of experiment: Effective dose required for inhibition of apomorphine(sc, 2.5 mg/kg ) induced climbing in mice on po administration. The class given is functional. Summed up: (§1)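 Mice were dosed po 30 min before apomorphine hydrochloride (2.5 mg/kg sc), in groups of eight. ED50 for inhibition of climbing or stereotypy was derived by non-linear regression.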

The test system of assay [2] is Mus musculus. Briefly: Effective dose required for inhibition of apomorphine(sc, 2.5 mg/kg ) induced climbing in mice on ip administration. It counts as functional. The following applies: route intraperitoneal. Put shortly: (§2)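 Apomorphine hydrochloride given sc at 2.5 mg/kg to induce climbing and stereotypy. Compounds dosed 30 min earlier, groups of eight mice. ED50 for each behaviour by non-linear regression.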

Assay [3] deals with Mus musculus. Briefly: Decrease in number of avoidance responses in mice at a dose ~25 mg/kg. The class given is functional.
Assay [4] deals with Mus musculus. Briefly: Anticholinergic effect evaluated in mice using oxotremorine induced salivation(ip). The class given is functional. Summed up:
(§3)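 Mice were dosed ip 30 min before oxotremorine (0.25 mg/kg ip), in groups of six. Salivation and tremors were scored every 5 min for 30 min. ED50 was derived by non-linear regression.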

The species entered for assay [5] is Mus musculus. As to the kind of experiment: Induction of sedation in mice evaluated in IRWIN-test. It counts as functional. Put shortly:
(§4)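 Irwin observational test run to a standard protocol after ip administration.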

The species named for assay [6] is Mus musculus. As to the kind of experiment: Induction of convulsions in mice evaluated in IRWIN-test. It counts as functional. Summed up:
as §4

The subject of assay [7] is Mus musculus. Briefly: Anticholinergic effect evaluated in mice using oxotremorine induced tremors(ip). The class given is functional. Put shortly: as §3
Assay [8] concerns Mus musculus. Briefly: Effective dose required for inhibition of apomorphine(sc, 2.5 mg/kg ) induced stereotypy in mice on […]. It counts as functional. Summed up: as §1
Assay [9] concerns Rattus norvegicus. Briefly: Increase in heart rate by the compound at a dose of 10.5 mg/kg in rats. It counts as functional.
The subject of assay [10] is Mus musculus. Briefly: Effective dose required for inhibition of apomorphine(sc, 2.5 mg/kg ) induced stereotypy in mice on ip administration. It counts as functional. The note with it: route intraperitoneal. Put shortly: as §2
The subject of assay [11] is Mus musculus. As to the kind of experiment: Induction of catalepsy up to a dose of 160 mg/kg when administered po in mice; No induction. The class given is functional, organism-based. Also noted: dose 160 mg/kg.
The subject of assay [12] is Mus musculus. Briefly: Effective dose required for inhibition of DOI-induced head-twitches in mice on ip administration. It counts as functional. Put shortly:
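Head-twitches elicited by ip (±)-DOI hydrochloride, 1.6 mg/kg. Mice (groups of eight) pretreated ip 30 min before DOI. Twitches counted for 5 min starting 5 min after DOI. ED50 by non-linear regression.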

Assay [13] has as its system Mus musculus. As to the kind of experiment: Decrease in number of avoidance responses in mice at a dose ~10 mg/kg. The class given is functional. The note with it: at 10 mg/kg.
The species named for assay [14] is Mus musculus. Briefly: Lethality in mice evaluated in IRWIN-test. The class given is functional. Summed up:
as §4

Assay [15] relates to Rattus norvegicus. Briefly: Decrease in arterial blood pressure by the compound at a dose of 32.7 mg/kg in rats 0.5-2.5h after administration. It counts as functional, Artery.
The test system of assay [16] is Mus musculus. Briefly: Decrease in number of avoidance responses in mice at a dose ~50 mg/kg. The class given is functional.
For assay [17], the system named is Mus musculus. As to the kind of experiment: Antagonistic activity on amphetamine-induced stereotypy at a dose of 100 umol/kg (p<0.05). It counts as functional.
Assay [18] concerns Rattus norvegicus. Briefly: Increase in heart rate by the compound at a dose of 43.1-431 mg/kg in rats on oral administration; No significant. It counts as functional, organism-based.
Assay [19] concerns Rattus norvegicus. Briefly: Decrease in arterial blood pressure by the compound at a dose of 43.1-431 mg/kg in rats 24 hr after oral administration; No significant. The class given is functional, organism-based. The note with it: Artery.
The target of assay [20] is Serotonin 2 (5-HT2) receptor (Homo sapiens, UniProt P41595+P28223+P28335). Briefly: In vitro binding affinity for 5-hydroxytryptamine 2 receptor. It counts as protein assay.
Assay [21] deals with Mus musculus. Briefly: Decrease in number of avoidance responses in mice at a dose ~60 mg/kg. It counts as functional. The note with it: at 60 mg/kg.
The test system of assay [22] is Mus musculus. Briefly: Decrease in number of avoidance responses in mice at a dose ~115 mg/kg. It counts as functional.
Assay [23] concerns Mus musculus. As to the kind of experiment: Decrease in number of avoidance responses in mice at a dose ~100 mg/kg. The class given is functional. The note with it: at 100 mg/kg.
Assay [24] is filed under the species Mus musculus. Briefly: Anticholinergic effect evaluated in mice using oxotremorine induced salivation. It counts as functional. Put shortly: (§5)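 Oxotremorine 0.25 mg/kg ip induced tremors and salivation. Compounds were given ip 30 min beforehand, groups of six mice. Scoring every 5 min over 30 min. ED50 from non-linear regression.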
The subject of assay [25] is Mus musculus. Briefly: Decrease in number of avoidance responses in mice at a dose ~110 mg/kg. It counts as functional.
The species entered for assay [26] is Mus musculus. As to the kind of experiment: Anticholinergic effect evaluated in mice using oxotremorine induced tremors. The class given is functional. Summed up:
as §5

Assay [27] deals with Mus musculus. Briefly: Decrease in d-amphetamine-induced hyperactivity at a dose of 10 umol/kg (p<0.01). It counts as functional.
The target of a further assay is T1, D(4) dopamine receptor (Homo sapiens, UniProt P21917).
T1 sequence (P21917 whole entry): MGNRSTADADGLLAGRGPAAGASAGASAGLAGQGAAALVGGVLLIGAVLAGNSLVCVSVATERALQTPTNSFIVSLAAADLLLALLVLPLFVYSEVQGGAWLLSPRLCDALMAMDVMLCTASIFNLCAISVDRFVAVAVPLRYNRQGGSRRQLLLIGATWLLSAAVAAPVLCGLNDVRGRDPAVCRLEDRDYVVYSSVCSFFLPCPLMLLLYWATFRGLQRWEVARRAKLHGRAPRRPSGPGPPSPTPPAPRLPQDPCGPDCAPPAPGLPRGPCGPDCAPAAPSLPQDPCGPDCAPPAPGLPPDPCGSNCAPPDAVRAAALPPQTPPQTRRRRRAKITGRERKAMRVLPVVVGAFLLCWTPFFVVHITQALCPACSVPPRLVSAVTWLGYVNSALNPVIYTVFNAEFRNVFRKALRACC
As to the kind of experiment: In vitro binding affinity for Dopamine receptor D4.

SMILES strings stand for the structures. The source made the active and inactive calls. The rule behind the calls is not given here.

As for `CN1CCN(C2=Nc3cc(Cl)ccc3Nc3ccccc32)CC1` [CLOZAPINE], the 50% effective dose (ED50) with Mus musculus [1] stood at 30 µmol/kg; in the assay on Mus musculus [2] it was 28 µmol/kg; in the assay on Mus musculus [8] it was 62 µmol/kg; in the assay on Mus musculus [10] it was 67 µmol/kg; with Mus musculus [12], 1.5 µmol/kg. For the same compound, the entries for the “Decrease in No. of avoidence responses” value in the assay on Mus musculus [3], in the assay on Mus musculus [13] and with Mus musculus [16] were 65%, 10% and 85%, respectively. The Activity is reported as 8 with Mus musculus [4]; 3.2 in the assay filed under Mus musculus [5]; 180 in the assay filed under Mus musculus [6]; 12 in the assay on Mus musculus [7]; 320 in the assay filed under Mus musculus [14]. In the assay on Rattus norvegicus [9], the “Increase in heart rate” value turned out to be 49%. Besides, the Induction of catalepsy entry in the assay on Mus musculus [11] is “inactive”. Further, in the assay with Rattus norvegicus [15], the “Decrease in arterial blood pressure” value amounted to 32%.

For the compound `OCCOCCN1CCN(C2=Nc3ccccc3Sc3ccccc32)CC1` [QUETIAPINE], the 50% effective dose (ED50) in the assay on Mus musculus [2] is 51 µmol/kg; with Mus musculus [10], 60 µmol/kg; in the assay with Mus musculus [12], 9 µmol/kg.

In the case of `NC(=O)C1CCC(CN2CCC(=C(c3ccccc3)c3ccc(F)cc3)CC2)O1` (configuration not stated), the Decrease came out at 13% in the assay with Mus musculus [17] and 44% in the assay with Mus musculus [27]. In the assay on Rattus norvegicus [18], the “Increase in heart rate” value is “inactive”. Besides, the ED50 in the assay on Mus musculus [1] worked out at 140 µmol/kg; with Mus musculus [2], 46 µmol/kg; in the assay with Mus musculus [8], 290 µmol/kg; in the assay on Mus musculus [10] it was 69 µmol/kg; with Mus musculus [12], 16 µmol/kg. Moreover, in the assay on Rattus norvegicus [19], the “Decrease in arterial blood pressure” value is “inactive”. Besides, the “Log Ki” value in [20] was -7.5. The Activity in the assay listed under Mus musculus [5] stood at 100; in the assay filed under Mus musculus [6], 320; in the assay listed under Mus musculus [24], 20; in the assay listed under Mus musculus [14] it was 1000; in the assay filed under Mus musculus [26], 32. The “Decrease in No. of avoidence responses” value with Mus musculus [21] is given as 12.5%; in the assay with Mus musculus [22], 80%; in the assay with Mus musculus [23], 27%; with Mus musculus [25], 45%. The compound also had a Ki at D(4) dopamine receptor of 158 nM.

As for `O=C(CCCN1CCC(O)(c2ccc(Cl)cc2)CC1)c1ccc(F)cc1` [HALOPERIDOL], the ED50 was 0.32 µmol/kg with Mus musculus [2], 0.31 µmol/kg with Mus musculus [10] and 0.61 µmol/kg in the assay on Mus musculus [12].
